Test results published in ChEMBL document CHEMBL1156597, “Structure-activity relationship of kahalalide F synthetic analogues” (J Med Chem, 2008).

Columns and labels:
DU-145 = assay: Cytotoxicity against human DU145 cells after 48 hrs by SRB assay; assay type: functional, cell-based; details: Homo sapiens, DU-145, 48 h; for GI50: read-out: GI50; for CC50: read-out: LC50 (the source's name)
Summary of the method: (§1)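 Cells grown in RPMI 1640 with 10% FBS and penicillin/streptomycin at 37 °C and 5% CO₂, trypsinized, then seeded at 5 × 10³/well. After 18 h drug-free attachment, samples in DMSO/EtOH/PBS (0.5:0.5:99) were added for 48 h continuous exposure. Cells were fixed with cold TCA (1 h, 4 °C) and stained with SRB (10 min). Tris-solubilized stain read at 490 nm. Triplicate wells, mean ± SD; GI₅₀ derived.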

LNCaP = assay: Cytotoxicity against human LNcaP cells after 48 hrs by SRB assay; assay type: functional; details: for CC50: read-out: LC50 (the source's name); summary of the method: as §1
[1] = Cytotoxicity against human IGROV cells after 48 hrs by SRB assay; assay type: functional; details: for CC50: read-out: LC50 (the source's name); summary of the method: as §1
[2] = Cytotoxicity against human IGROV-ET cells after 48 hrs by SRB assay; assay type: functional; details: for CC50: read-out: LC50 (the source's name); summary of the method: as §1
SK-MEL-28 = assay: Cytotoxicity against human SK-MEL-28 cells after 48 hrs by SRB assay; assay type: functional, cell-based; details: Homo sapiens, SK-MEL-28, 48 h; for CC50: read-out: LC50 (the source's name); summary of the method: as §1
A549 = assay: Cytotoxicity against human A549 cells after 48 hrs by SRB assay; assay type: functional, cell-based; details: Homo sapiens, A549, 48 h; for GI50: read-out: GI50; summary of the method: as §1
K562 = assay: Cytotoxicity against human K562 cells after 48 hrs by SRB assay; assay type: functional; details: K562, 48 h; for CC50: read-out: LC50 (the source's name); summary of the method: as §1
PANC-1 = assay: Cytotoxicity against human PANC1 cells after 48 hrs by SRB assay; assay type: functional; details: PANC-1, 48 h; for CC50: read-out: LC50 (the source's name); summary of the method: as §1
HT-29 = assay: Cytotoxicity against human HT29 cells after 48 hrs by SRB assay; assay type: functional, cell-based; details: Homo sapiens, HT-29, 48 h; for CC50: read-out: LC50 (the source's name); summary of the method: as §1
LoVo [3] = assay: Cytotoxicity against human LoVo cells after 48 hrs by SRB assay; assay type: functional; details: for CC50: read-out: LC50 (the source's name)
LoVo [4] = assay: Cytotoxicity against human doxorubicin resistant LoVo cells after 48 hrs by SRB assay; assay type: functional; details: read-out: LC50 (the source's name); summary of the method: as §1

C/C=C1\NC(=O)[C@H](Cc2ccccc2)NC(=O)[C@@H](C(C)C)NC(=O)[C@@H]([C@H](C)CC)NC(=O)[C@H](NC(=O)[C@H](NC(=O)[C@H](CCCN)NC(=O)[C@H]2CCCN2C(=O)[C@H](NC(=O)[C@@H](NC(=O)[C@@H](NC(=O)[C@H](NC(=O)Cc2ccc(C(F)(F)F)cc2)C(C)C)[C@@H](C)O)C(C)C)C(C)C)[C@H](C)CC)[C@H](C)OC(=O)[C@H](C(C)C)NC1=O
TGI (DU-145): 5.5 µM
GI50 (DU-145): 5.28 µM
CC50 (DU-145): 6.24 µM
GI50 (LNCaP): 1.63 µM
TGI (LNCaP): 3.13 µM
CC50 (LNCaP): 4.4 µM
GI50 [1]: 0.892 µM
GI50 ([1]; read-out: GI50): 1 µM
CC50 [1]: 1.89 µM
GI50 [2]: 0.675 µM
GI50 ([2]; read-out: GI50): 0.866 µM
CC50 [2]: 0.524 µM
TGI (SK-MEL-28): 15.9 µM
GI50 (SK-MEL-28; read-out: GI50): 2.8 µM
CC50 (SK-MEL-28): 1.2 µM
LC50 (A549): 1.1 µM
TGI (A549): 2.15 µM
GI50 (A549): 1.84 µM
GI50 (K562): 2.23 µM
TGI (K562): 2.52 µM
CC50 (K562): 2.79 µM
GI50 (PANC-1): 2.17 µM
TGI (PANC-1): 2.25 µM
CC50 (PANC-1): 2.34 µM
GI50 (HT-29): 1.68 µM
TGI (HT-29): 2.3 µM
CC50 (HT-29): 2.92 µM
GI50 (LoVo [3]): 0.458 µM
TGI (LoVo [3]): 0.492 µM
CC50 (LoVo [3]): 0.819 µM
CC50 (LoVo [4]): 1.24 µM

C/C=C1\NC(=O)[C@H](Cc2ccccc2)NC(=O)[C@@H](C(C)C)NC(=O)[C@@H]([C@H](C)CC)NC(=O)[C@H](NC(=O)[C@H](NC(=O)[C@H](CCCN)NC(=O)[C@H]2CCCN2C(=O)[C@H](NC(=O)[C@@H](NC(=O)[C@@H](NC(=O)[C@H](NC(=O)CCCCC(C)(F)F)C(C)C)[C@@H](C)O)C(C)C)C(C)C)[C@H](C)CC)[C@H](C)OC(=O)[C@H](C(C)C)NC1=O
TGI (DU-145): 3.92 µM
GI50 (DU-145): 4.52 µM
CC50 (DU-145): 5.48 µM
GI50 (LNCaP): 1.84 µM
TGI (LNCaP): 2.87 µM
CC50 (LNCaP): 3.73 µM
TGI [1]: 1.54 µM
GI50 ([1]; read-out: GI50): 1.33 µM
CC50 [1]: 2.46 µM
GI50 [2]: 0.751 µM
GI50 ([2]; read-out: GI50): 0.987 µM
CC50 [2]: 0.571 µM
CC50 (SK-MEL-28): 1.3 µM
LC50 (A549): 1.44 µM
TGI (A549): 2.32 µM
GI50 (A549): 2.03 µM
GI50 (K562): 2.96 µM
TGI (K562): 2.46 µM
CC50 (K562): 2.06 µM
GI50 (PANC-1): 2.04 µM
TGI (PANC-1): 1.85 µM
CC50 (PANC-1): 1.69 µM
GI50 (HT-29): 1.96 µM
TGI (HT-29): 2.51 µM
CC50 (HT-29): 3.19 µM
GI50 (LoVo [3]): 0.442 µM
TGI (LoVo [3]): 0.397 µM
CC50 (LoVo [3]): 0.444 µM
CC50 (LoVo [4]): 50.7 µM

C/C=C1\NC(=O)[C@H](Cc2ccccc2)NC(=O)[C@@H](C(C)C)NC(=O)[C@@H]([C@H](C)CC)NC(=O)[C@H](NC(=O)[C@H](NC(=O)[C@H](CCCN)NC(=O)[C@H]2CCCN2C(=O)[C@H](NC(=O)CCCCCCCCCCCCC)C(C)C)[C@H](C)CC)[C@H](C)OC(=O)[C@H](C(C)C)NC1=O
CC50 (DU-145): 17.9 µM
GI50 (LNCaP): 7.21 µM
TGI (LNCaP): 8.1 µM
CC50 (LNCaP): 8.02 µM
CC50 [1]: 5.33 µM
CC50 [2]: 5.19 µM
CC50 (SK-MEL-28): 1.87 µM
LC50 (A549): 2.65 µM
GI50 (K562): 3 µM
TGI (K562): 3.47 µM
CC50 (K562): 3.39 µM
GI50 (PANC-1): 2.45 µM
TGI (PANC-1): 2.4 µM
CC50 (PANC-1): 2.16 µM
CC50 (HT-29): 6.89 µM
CC50 (LoVo [3]): 3.98 µM
CC50 (LoVo [4]): 5.37 µM
